This passage reports Activity and MIC results from ChEMBL document CHEMBL1799936, “Azaphilones from the endophyte Chaetomium globosum” (2011).

Converted amounts (≈) assume the structure as drawn. The source made the active and inactive calls.

The test system of experiment [1] is Enterococcus faecalis. Nature of the experiment: Antibiotic activity against cytolysin-positive Enterococcus faecalis MMH594 infected in intestine of Caenorhabditis elegans glp-4(bn2ts);sek-1(km4) mutant infection model assessed as nematode survival at 50 to 100 ug/mL after 168 hrs by liquid infection assay. Format: functional, organism-based. Summed up:
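C. elegans glp-4(bn2ts);sek-1(km4) synchronized L4 to young adult worms, fed E. coli OP50, infected on E. faecalis MMH594 lawn, then moved to liquid medium (19% BHI, 80% M9, 80 μg mL-1 kanamycin, 1% DMSO) with compound at 100 and 50 μg mL-1 final. Survival scored at 3, 48, 120, 168 h. Ampicillin positive control.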

Experiment [2] relates to Globisporangium ultimum. Nature of the experiment: Antimicrobial activity against Pythium ultimum mycelia assessed as growth inhibition. The class given is functional.
Experiment [3] has as its system Pyricularia grisea. The experiment is described as follows: Antimicrobial activity against Magnaporthe grisea mycelia assessed as growth inhibition. The class given is functional.

One may read the MIC as the smallest concentration in the dilution series that meets the test's criterion for growth inhibition. In the case of `CC[C@H](C)/C=C/C1=CC2=C(Cl)C(=O)[C@@]3(C)OC(=O)C(C(=O)[C@@H](C)[C@@H](C)O)=C3C2=CO1` [CHAETOVIRIDIN A], in experiment [1], the result was inactive. Also, the MIC turned out to be 33.3 µg/mL (≈ 76.9 µM) in experiment [2] and 1.23 µg/mL (≈ 2.84 µM) in experiment [3].

Turning to `CC[C@H](C)/C=C/C1=CC2=C(Cl)C(=O)[C@@]3(C)OC(=O)[C@@H](C(=O)[C@@H](C)[C@H](C)O)[C@H]3C2=CO1`, the outcome in experiment [1] was inactive.

As to `CC(O)C(C)C1(O)O[C@]2(C)C(=O)C(Cl)=C3C=C(/C=C/[C@@H](C)[C@@H](C)O)OC=C3[C@@H]2[C@@H]1C(=O)O` (stereo partly specified), the result in experiment [1] was inactive.

As for `C/C=C(\C)C(=O)[C@@H]1C(=O)O[C@]2(C)C(=O)C(Cl)=C3C=C(/C=C/[C@@H](C)CC)OC=C3[C@H]12`, the outcome in experiment [1] was inactive.

`CC[C@H](C)/C=C/C1=CC2=C(Cl)C(=O)[C@@]3(C)OC(=O)C(C(=O)[C@@H](C)[C@H](C)O)=C3C2=CO1`: the result in experiment [1] was inactive.

Regarding `CC[C@H](C)/C=C/C1=CC2=C(Cl)C(=O)[C@@]3(C)OC(O)(C(C)C(C)O)[C@@H](C(=O)O)[C@H]3C2=CO1` (stereo partly specified) [CHAETOVIRIDIN B], the outcome in experiment [1] was inactive. Besides, the MIC turned out to be 33.3 µg/mL (≈ 73.5 µM) in experiment [2] and 1.23 µg/mL (≈ 2.72 µM) in experiment [3].

Regarding `C/C=C(\C)C(=O)C1=C2C3=COC(/C=C/[C@@H](C)CC)=CC3=C(Cl)C(=O)[C@@]2(C)OC1=O`, the outcome in experiment [1] was inactive.

On to `CC[C@H](C)/C=C/C1=CC2=C(Cl)C(=O)[C@@]3(C)OC(=O)C4=C(C(C)C(C)O)OC(O1)C2(O)C43O` (stereo partly specified), for which the result in experiment [1] was inactive.

`C[C@H](O)[C@H](C)C(=O)[C@@H]1C(=O)O[C@]2(C)C(=O)C(Cl)=C3C=C(/C=C/[C@@H](C)[C@@H](C)O)OC=C3[C@H]12`: the outcome in experiment [1] was inactive.

As to `CC[C@H](C)/C=C/C1=CC2=C(Cl)C(=O)[C@@]3(C)OC(=O)C(C(=O)[C@H](C)CC)=C3C2=CO1`, in experiment [1], the result was inactive.

On to `CC[C@H](C)/C=C/C1=CC2=CC(=O)[C@@]3(C)OC(=O)C(C(=O)[C@@H](C)[C@@H](C)O)=C3C2=CO1`, for which the result in experiment [1] was inactive.

For the molecule `CC[C@H](C)/C=C/C1=CC2=C(Cl)C(=O)[C@@]3(C)OC(=O)C(C(=O)[C@H](C)[C@@H](C)O)=C3C2=CO1`, in experiment [1], the outcome was inactive.
